PMC11162967 (International Journal of Nanomedicine, 2024)
In brackets after ≈: the same amount, converted by molar mass.

Key:
In vitro dissolution = type: physicochemical; settings: 37°C
HUA model mice = experiment: Anti-hyperuricemia study in HUA mice model; type: in vivo, ICR mice; settings: oral 30 mg/kg luteolin for 2 weeks, compared with HUA group
Outline: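 Male ICR mice, n=8 per group. Hyperuricemia induced by daily intraperitoneal potassium oxonate 300 mg/kg plus hypoxanthine 300 mg/kg in normal saline for seven consecutive days. Test compound given by gavage in normal saline at 30 mg/kg luteolin-equivalent for 2 weeks, including 1-week pretreatment. Vehicle and febuxostat 10 mg/kg (oral, one week) controls. Serum uric acid measured by commercial kit at end; one-way ANOVA.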

Caco-2 cells [1] = experiment: Cytotoxicity study on Caco-2 cells; type: cell-based; settings: under the experimental conditions (Figure S4)
Saturated solubility = type: physicochemical; settings: ultrapure water
Outline: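 Excess test material added to 5 mL ultrapure water, shaken 24 h at 37°C. Undissolved drug removed by centrifugation (12,000 rpm, 30 min) and 0.22 μm filtration. Filtrate concentration measured by HPLC. n=3, mean ± SD.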

Caco-2 cells [2] = experiment: Cellular uptake in Caco-2 cell monolayer; type: in vitro ADME; settings: Caco-2, 30 μM luteolin, 37°C, 4 h
Caco-2 cells [3] = experiment: Cellular uptake mechanisms with endocytosis inhibitors; type: in vitro ADME
Outline: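 Caco-2 cells seeded at 2.5×10^4 per well, cultured 14 days. Then rinsed and given test compound at 30 μM luteolin, 4 h at 37°C. Washed, lysed by ultrasonication, luteolin by HPLC normalised to BCA protein. Compared with uninhibited control.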

## O=c1cc(-c2ccc(O)c(O)c2)oc2cc(O)cc(O)c12 [LUT, Luteolin]
In vitro dissolution; SGF pH 1.2 with 0.5% Tween 80, within 3 min
  drug dissolved (cumulative dissolution): 25.78%
In vitro dissolution; SIF pH 6.8 with 0.5% Tween 80, within 3 min
  drug dissolved (cumulative dissolution): 48.47%
HUA model mice
  serum UA level reduction: 51.67%
Caco-2 cells [1]
  viability of Caco-2 cells: did not affect the viability
Saturated solubility
  solubility at 24 h: 0.94 ± 0.07 µg/mL (≈ 3.28 µM)
Caco-2 cells [2]
  cellular uptake: 25.89 ± 4.94 μg luteolin/mg cellular protein
Caco-2 cells [3]; Caco-2 pretreated with inhibitor 1 h
  effect of chlorpromazine, indomethacin, or colchicine on cellular uptake: no significant change
Caco-2 cells [3]; Caco-2 pretreated with sodium azide 650 μg/mL 1 h
  effect of sodium azide on cellular uptake: significantly reduced
